Values without a mark were called inactive. Activity calls are given as the source filed them.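 How the source made its calls: active means growth signal loss with fitted half-maximal concentration up to ten times the top valid dose; inconclusive means flat curve with 30 to 70% inhibition, or poor fit; inactive means the rest, including opposite-direction effects.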
Test: single-agent antifungal toxicity against Candida – Alamar Blue fluorescence, dry powder, set 5, counter-screen, dose response (AID 493070)
Details: C. albicans CaCi-2 growth, 48 h; series mostly up to 26 µM
Summary of the method: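 Technique: Alamar Blue fluorescence, Ex 544/Em 590 nm / Material: C. albicans CaCi-2 grown without fluconazole / Schedule: 48 h growth at 37 °C, 2 h dye step / Dosing: pinned compound / Buffer or medium: RPMI-based synthetic defined medium containing MOPS, glucose and uridine / Read-out basis: fungal growth from Alamar Blue RFU, signal loss indicating broad toxicity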

SMILES | outcome | activity change, negative = inhibition
COc1ccc(NC(=O)Cn2c3ccccc3c3nc4n(c(=O)c32)CCS4)cc1 | inactive | –
O=C(Cn1c2ccccc2c2nc3n(c(=O)c21)CCS3)NCCc1ccc(Cl)cc1 | inactive | –
CC1CCN(C(=O)Cn2c3ccccc3c3nc4n(c(=O)c32)CCCS4)CC1 | inactive | –
COC(=O)Cn1nc(-c2ccc(Cl)cc2)c2ccccc21 | inactive | –
COC(=O)Cn1nc(-c2ccccc2)c2ccccc21 | inactive | –
O=C(Cn1c2ccccc2c2ccncc21)N1CCCCC1 | inactive | –
CC1CCN(C(=O)Cn2c3ccc(F)cc3c3nc4n(c(=O)c32)CCCS4)CC1 | inactive | –
CCN(CC)C(=O)Cn1c2ccccc2c2nc3n(c(=O)c21)CCS3 | inactive | –
O=C(Cn1c2ccccc2c2nc3n(c(=O)c21)CCCS3)c1ccc(F)cc1 | inactive | –
COC(=O)Cn1c(-c2ccccc2)nc2ccccc21 | inactive | –
O=C(Cn1c2ccccc2c2nc3n(c(=O)c21)CCS3)N1CCCC1 | inactive | –
COc1ccc2c(c1)c1nc3n(c(=O)c1n2CC(=O)N1CCC(Cc2ccccc2)CC1)CCS3 | inactive | –
O=C(Cn1c2ccc(F)cc2c2nc3n(c(=O)c21)CCS3)N1CCCCC1 | inactive | –
O=C(Cn1c2ccc(F)cc2c2nc3n(c(=O)c21)CCS3)N1CCCC1 | inactive | –
O=C(Cn1c2ccccc2c2nc3n(c(=O)c21)CCS3)N1CCOCC1 | inactive | –
COc1ccc2c(c1)c1nc3n(c(=O)c1n2CC(=O)N1CCC(C)CC1)CCS3 | – | 0.019% [at 2.6 µM]
O=c1c2[nH]c3ccccc3c2nc2n1CCS2 | inactive | –
CC1CCN(C(=O)Cn2c3ccccc3c3nc4n(c(=O)c32)CCS4)CC1 | inactive | –

Reference: PubChem BioAssay AID493070 (Broad Institute, 2011)
